In ChEMBL document CHEMBL3044872, “Synthesis and quantitative structure-activity relationships of fluorine-containing 4,4-dihydroxylmethyl-2-aryliminooxazo(thiazo)lidines as trehalase inhibitors” (J Agric Food Chem, 2001):

Experiments:
[1] = biological target: T1, Uncharacterized protein (Sus scrofa, UniProt I3LIR5); test: Inhibition of Sus scrofa (pig) trehalase using trehaloase as substrate incubated for 15 min prior to substrate addition measured after 1.5 hr by spectrophotometric analysis
T1 sequence (I3LIR5 whole entry): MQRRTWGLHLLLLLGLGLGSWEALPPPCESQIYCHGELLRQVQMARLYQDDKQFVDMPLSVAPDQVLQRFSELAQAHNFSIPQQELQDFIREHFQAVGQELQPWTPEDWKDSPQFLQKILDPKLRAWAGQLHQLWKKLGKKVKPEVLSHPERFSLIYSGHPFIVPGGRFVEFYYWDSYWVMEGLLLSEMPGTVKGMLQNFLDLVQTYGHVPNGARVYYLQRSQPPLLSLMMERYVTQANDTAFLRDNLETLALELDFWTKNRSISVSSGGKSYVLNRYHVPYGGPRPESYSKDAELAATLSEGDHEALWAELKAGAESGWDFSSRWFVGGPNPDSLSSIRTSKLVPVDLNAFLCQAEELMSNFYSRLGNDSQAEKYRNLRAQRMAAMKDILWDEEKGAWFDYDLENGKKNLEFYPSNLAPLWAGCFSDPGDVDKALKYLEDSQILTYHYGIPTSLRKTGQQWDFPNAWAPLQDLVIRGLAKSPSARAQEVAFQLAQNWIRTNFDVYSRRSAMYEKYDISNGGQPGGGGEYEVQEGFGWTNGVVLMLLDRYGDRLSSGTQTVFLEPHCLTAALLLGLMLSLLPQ
Procedure, shortened: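 Porcine trehalase (1.08 µg) in […], pH 5.5, preincubated with compound in DMSO for 15 min at 37 °C. […] added, then incubated 1.5 h at 37 °C. Stopped with Ba(OH)2/Zn(OH)2 and centrifuged. Glucose measured by glucose oxidase/peroxidase/ABTS (30 min, room temperature), A660, against a glucose standard curve. At least 5 concentrations; expressed as pIC50.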

[2] = test system: Drosophila melanogaster; test: Larvicidal activity against Drosophila melanogaster at 200 ppm relative to control; format: functional
Procedure, shortened: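 One hundred wild-type eggs placed on 8 cm3 yeast/corn meal/agar medium containing compound at 200 ppm, dissolved in DMSO.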

[3] = test system: Drosophila melanogaster; test: Insecticidal activity against adult Drosophila melanogaster cultured on compound-treated corn media assessed as inhibition of flight at 200 ppm after 48 hr relative to control; format: functional
Procedure, shortened: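 Wild-type adult flies fed corn medium containing compound for 48 h. Flies ether-anesthetized for 2 min and glued by the abdomen to the arm of a computer-monitored flight mill; flown at 25 °C under natural light. Inhibition % = (1 − treated flight distance/untreated flight distance) × 100.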

[4] = biological target: T2, Trehalase (Bombyx mori, UniProt P32358); test: Inhibition of Bombyx mori trehalase
T2 sequence (P32358 whole entry): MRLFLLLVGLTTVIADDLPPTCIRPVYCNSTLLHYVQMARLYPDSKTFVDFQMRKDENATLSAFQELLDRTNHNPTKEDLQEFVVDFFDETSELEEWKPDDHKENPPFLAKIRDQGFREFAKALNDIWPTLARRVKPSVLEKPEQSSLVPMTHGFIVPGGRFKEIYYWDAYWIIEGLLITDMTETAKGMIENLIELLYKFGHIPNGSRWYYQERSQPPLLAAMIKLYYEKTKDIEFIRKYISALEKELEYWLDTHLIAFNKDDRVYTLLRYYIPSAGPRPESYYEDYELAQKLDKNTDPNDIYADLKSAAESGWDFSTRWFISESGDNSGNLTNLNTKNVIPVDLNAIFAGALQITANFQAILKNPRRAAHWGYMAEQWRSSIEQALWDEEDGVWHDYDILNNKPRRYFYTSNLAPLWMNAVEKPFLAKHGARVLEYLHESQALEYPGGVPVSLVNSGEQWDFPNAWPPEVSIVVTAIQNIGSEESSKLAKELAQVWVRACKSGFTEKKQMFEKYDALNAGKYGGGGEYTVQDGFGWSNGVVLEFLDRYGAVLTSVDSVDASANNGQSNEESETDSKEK

IC50 [1]	Compound	Activity [2]	inhibition at 200 ppm [3]	IC50 [4]
75.9 µM	OCC1(CO)CO/C(=N\c2ccccc2F)N1	45.2%	30.7%	
832 µM	OCC1(CO)CS/C(=N\c2ccccc2F)N1	66.5%	45.4%	
263 µM	OCC1(CO)CO/C(=N\c2ccc(F)cc2)N1	56.3%	35.7%	
575 µM	OCC1(CO)CS/C(=N\c2ccc(F)cc2)N1	60.4%	37.2%	
891 µM	OCC1(CO)CO/C(=N\c2ccc(F)cc2F)N1	17.2%	2.7%	
6170 µM	OCC1(CO)CS/C(=N\c2ccc(F)cc2F)N1	35.1%	1.7%	
35.5 µM	OCC1(CO)CO/C(=N\c2ccc(F)c(Cl)c2)N1	65%	37.2%	
240 µM	OCC1(CO)CS/C(=N\c2ccc(F)c(Cl)c2)N1	76%	49.7%	
85.1 µM	OCC1(CO)CO/C(=N\c2ccc(F)c(F)c2F)N1	50.4%	16.6%	
708 µM	OCC1(CO)CS/C(=N\c2ccc(F)c(F)c2F)N1	65.3%	26.9%	
	OC[C@H]1O[C@H](NC2=N[C@@H]3[C@H](O2)[C@@H](O)[C@H](O)[C@]3(O)CO)[C@H](O)[C@@H](O)[C@@H]1O [TREHAZOLIN]			0.049 µM
